Laboratory results from ChEMBL document CHEMBL2384909, “Development of Novel Alkene Oxindole Derivatives As Orally Efficacious AMP-Activated Protein Kinase Activators” (ACS Med Chem Lett, 2013).

Assays:
[1] = molecular target: T1, 5'-AMP-activated protein kinase catalytic subunit alpha-1 (Homo sapiens, UniProt Q13131); experiment: Activation of recombinant AMPK alpha1 (1 to 394) (unknown origin) at 20 ug/mL after 2 hrs by scintillation proximity assay relative to PT1
Target sequence in this assay (Q13131 whole entry, looked up): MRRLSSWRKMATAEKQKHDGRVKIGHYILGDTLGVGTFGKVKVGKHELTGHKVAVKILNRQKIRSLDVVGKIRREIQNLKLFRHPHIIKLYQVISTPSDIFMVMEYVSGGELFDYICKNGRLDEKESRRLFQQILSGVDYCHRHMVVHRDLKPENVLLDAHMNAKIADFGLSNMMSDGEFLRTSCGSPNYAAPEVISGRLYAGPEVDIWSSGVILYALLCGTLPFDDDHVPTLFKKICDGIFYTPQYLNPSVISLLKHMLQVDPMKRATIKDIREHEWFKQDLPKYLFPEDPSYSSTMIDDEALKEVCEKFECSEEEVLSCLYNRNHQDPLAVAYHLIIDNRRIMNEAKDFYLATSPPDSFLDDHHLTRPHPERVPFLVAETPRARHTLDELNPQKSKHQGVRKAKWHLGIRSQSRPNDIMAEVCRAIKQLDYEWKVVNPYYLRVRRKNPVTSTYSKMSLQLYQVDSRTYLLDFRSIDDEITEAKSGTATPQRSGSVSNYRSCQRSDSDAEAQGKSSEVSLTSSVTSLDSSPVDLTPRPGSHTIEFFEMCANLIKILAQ

[2] = molecular target: AMPK alpha2/beta1/gamma1 (Homo sapiens) (UniProt P54646+P54619+Q9Y478); experiment: Activation of recombinant AMPK alpha2beta1gamma1 (unknown origin) at 20 ug/mL after 2 hrs by scintillation proximity assay relative to AMP; format: protein-complex assay
AMPK alpha2/beta1/gamma1 (Homo sapiens), sequence (P54619 whole entry partner): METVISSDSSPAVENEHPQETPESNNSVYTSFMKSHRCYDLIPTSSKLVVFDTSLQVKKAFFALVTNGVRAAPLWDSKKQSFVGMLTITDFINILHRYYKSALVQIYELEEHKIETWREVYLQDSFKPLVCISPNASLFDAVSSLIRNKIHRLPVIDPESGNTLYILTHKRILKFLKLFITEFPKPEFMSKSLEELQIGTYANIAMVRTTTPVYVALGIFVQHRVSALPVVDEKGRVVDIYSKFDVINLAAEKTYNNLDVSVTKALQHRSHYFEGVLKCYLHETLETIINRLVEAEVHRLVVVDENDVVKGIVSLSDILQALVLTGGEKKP
AMPK alpha2/beta1/gamma1 (Homo sapiens), sequence (P54646 whole entry): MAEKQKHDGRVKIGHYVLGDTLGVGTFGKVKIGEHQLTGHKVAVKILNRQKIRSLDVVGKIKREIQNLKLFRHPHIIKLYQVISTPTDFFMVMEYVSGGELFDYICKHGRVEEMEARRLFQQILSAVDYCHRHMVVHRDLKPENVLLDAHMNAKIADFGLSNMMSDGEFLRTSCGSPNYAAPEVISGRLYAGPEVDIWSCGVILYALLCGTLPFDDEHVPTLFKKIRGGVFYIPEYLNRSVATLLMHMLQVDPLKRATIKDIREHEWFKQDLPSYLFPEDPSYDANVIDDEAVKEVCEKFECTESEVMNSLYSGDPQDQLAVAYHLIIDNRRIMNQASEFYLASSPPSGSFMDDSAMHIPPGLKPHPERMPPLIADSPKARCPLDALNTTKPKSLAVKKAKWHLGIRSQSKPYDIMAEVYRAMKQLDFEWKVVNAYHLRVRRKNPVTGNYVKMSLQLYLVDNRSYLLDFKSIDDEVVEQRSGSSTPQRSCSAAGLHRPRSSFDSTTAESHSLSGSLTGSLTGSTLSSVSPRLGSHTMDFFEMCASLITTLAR
AMPK alpha2/beta1/gamma1 (Homo sapiens), sequence (Q9Y478 2-270 partner limits assumed): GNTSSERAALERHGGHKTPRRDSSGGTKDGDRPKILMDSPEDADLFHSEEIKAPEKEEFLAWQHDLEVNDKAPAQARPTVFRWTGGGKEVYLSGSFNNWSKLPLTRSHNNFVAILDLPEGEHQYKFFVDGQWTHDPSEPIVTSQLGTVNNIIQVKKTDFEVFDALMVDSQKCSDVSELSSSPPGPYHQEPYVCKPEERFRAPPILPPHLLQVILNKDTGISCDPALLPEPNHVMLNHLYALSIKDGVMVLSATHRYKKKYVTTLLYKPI

AMPK alpha2/beta1/gamma1 = AMPK alpha2/beta1/gamma1 (Homo sapiens, UniProt P54619+P54646+Q9Y478); experiment: Activation of recombinant AMPK alpha2beta1gamma1 (unknown origin) after 2 hrs by scintillation proximity assay; format: protein-complex assay
AMPK alpha2/beta1/gamma1, sequence (P54646 whole entry): as the sequence (P54646 whole entry) above
AMPK alpha2/beta1/gamma1, sequence (P54619 whole entry): as the sequence (P54619 whole entry partner) above
AMPK alpha2/beta1/gamma1, sequence (Q9Y478 whole entry): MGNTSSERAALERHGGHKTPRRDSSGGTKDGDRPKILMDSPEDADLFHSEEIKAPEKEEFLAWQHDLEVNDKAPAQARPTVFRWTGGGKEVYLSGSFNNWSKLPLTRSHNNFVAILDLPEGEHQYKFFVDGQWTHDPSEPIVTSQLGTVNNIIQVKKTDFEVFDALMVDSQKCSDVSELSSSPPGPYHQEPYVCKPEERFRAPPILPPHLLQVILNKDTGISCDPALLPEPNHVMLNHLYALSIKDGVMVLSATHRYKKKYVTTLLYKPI
Summary of the method: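 Activation of bacterially expressed AMPK α2β1γ1 was measured by scintillation proximity assay. Efficacy is expressed relative to AMP.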

L6 [3] = experiment: Induction of AMPK-mediated ACC phosphorylation in rat L6 cells by Western blotting analysis; format: cell-based
[4] = molecular target: T1, 5'-AMP-activated protein kinase catalytic subunit alpha-1; experiment: Activation of recombinant AMPK alpha1 (1 to 394) (unknown origin) after 2 hrs by scintillation proximity assay
Target sequence in this assay (Q13131 whole entry): as the sequence (Q13131 whole entry, looked up) above

L6 [5] = experiment: Induction of AMPK phosphorylation in rat L6 cells by Western blotting analysis; format: cell-based
[6] = Activation of partially purified rat liver AMPK assessed as 33P-phosphorylation of SAMS peptide
[7] = Activation of AMPK in rat primary hepatocytes assessed as inhibition of fatty acid biosynthesis by 14C-acetate incorporation assay; format: cell-based; conditions: Hepatocyte
[8] = molecular target: T1, 5'-AMP-activated protein kinase catalytic subunit alpha-1; experiment: Activation of human AMPK alpha1 (1 to 394) expressed in African green monkey COS7 cells; format: cell-based, COS-7
Target sequence in this assay (Q13131 whole entry): as the sequence (Q13131 whole entry, looked up) above

[9] = molecular target: 5'-AMP-activated protein kinase catalytic subunit alpha-2 (Homo sapiens, UniProt P54646); experiment: Activation of human AMPK alpha2 (1 to 398) expressed in African green monkey COS7 cells; format: cell-based, COS-7
5'-AMP-activated protein kinase catalytic subunit alpha-2, sequence (P54646 whole entry): as the sequence (P54646 whole entry) above

Mus musculus = experiment: Antidiabetic activity in diet-induced obese C57BL/6J mouse assessed as reduction in plasma triglyceride at 150 mg/kg, po qd for 4 weeks (reference value: 0.62 +/- 0.02 mM); format: functional

| Structure (SMILES) | Activity [1] | Efficacy [2] | EC50 (AMPK alpha2/beta1/gamma1) | other results |
| --- | --- | --- | --- | --- |
| O=C(O)c1cccc(CN2C(=O)/C(=C(/c3ccc(Cl)cc3)C3CCCCC3)c3ccccc32)c1 |  | 103% | 4.6 µM |  |
| O=C1/C(=C(\c2ccccc2)c2ccc(Cl)cc2)c2ccccc2N1Cc1ccccc1 |  | 70% | 1 µM |  |
| O=C(O)c1cccc(CN2C(=O)/C(=C/c3ccc(-c4ccc(F)c(Cl)c4)o3)c3ccccc32)c1 |  | 122% | 4.8 µM | Activity (L6 [3]): Dose-dependent effect; Activity (L6 [5]): Dose-dependent effect |
| O=C(O)c1cccc(CN2C(=O)/C(=C(\c3ccccc3)c3ccc(F)c(Cl)c3)c3ccccc32)c1 |  | 105% | 5.9 µM |  |
| N#Cc1c(O)c2c(-c3ccc(-c4ccccc4O)cc3)csc2[nH]c1=O |  |  |  | EC50 [6]: 0.8 µM; IC50 [7]: 3.2 µM |
| O=C(O)c1cccc(CN2C(=O)/C(=C(\c3ccccc3)c3cccnc3)c3ccccc32)c1 |  | 96% | 3.2 µM |  |
| O=C(O)c1cccc(CN2C(=O)/C(=C(\c3ccccc3)c3ccccc3Cl)c3ccccc32)c1 |  | 101% | 1.8 µM |  |
| O=C(O)c1ccc(CN2C(=O)/C(=C(\c3ccccc3)c3ccc(Cl)cc3)c3ccccc32)nc1 |  | 75% | 9.2 µM |  |
| CC(C)/C(=C1\C(=O)N(Cc2cccc(C(=O)O)c2)c2ccccc21)c1ccccc1 |  | < 50% | > 10 µM |  |
| CC(C)/C(=C1\C(=O)N(Cc2cccc(C(=O)O)c2)c2ccccc21)c1ccc(Cl)cc1 |  | 227% | 9.9 µM |  |
| CN(C)C(=N)NC(=N)N [METFORMIN] |  |  |  | Activity (Mus musculus): 0.5 mM |
| O=C(O)c1cccc(CN2C(=O)/C(=C(\c3ccccc3)c3ccccc3OC(F)(F)F)c3ccccc32)c1 |  | 99% | 7.4 µM |  |
| CC(C)c1ccc(/C(=C2/C(=O)N(Cc3cccc(C(=O)O)c3)c3ccccc32)c2ccccc2)cc1 |  | 97% | 4 µM |  |
| CC(C)NC(=O)c1cccc(CN2C(=O)/C(=C(\c3ccccc3)c3ccc(Cl)cc3)c3ccccc32)c1 |  | 151% | 4.5 µM |  |

More lines, main results first:

| Activity [1] | Efficacy [2] | EC50 (AMPK alpha2/beta1/gamma1) | Structure (SMILES) | other results |
| --- | --- | --- | --- | --- |
| < 50% |  |  | Cc1cc(-c2ccc(/C=C3\S/C(=N\c4ccc(F)cc4)NC3=O)o2)c([N+](=O)[O-])cc1C |  |
| < 50% |  |  | O=C1N/C(=N/c2ccc(Cl)c(C(=O)O)c2)S/C1=C\c1ccc(-c2ccccc2Cl)o1 |  |
| 341% | 152% | 3.2 µM | O=C(O)c1cccc(CN2C(=O)/C(=C/c3ccc(-c4cccc([N+](=O)[O-])c4)o3)c3ccccc32)c1 | Activity (L6 [3]): Dose-dependent effect; EC50 [4]: 2.1 µM; Activity (L6 [5]): Dose-dependent effect |
| 176% |  |  | O=C1N/C(=N/c2ccc(Cl)c(C(=O)O)c2)S/C1=C\c1ccc(-c2cccc([N+](=O)[O-])c2)o1 |  |
| < 50% |  |  | COC(=O)c1cc(/N=C2/NC(=O)/C(=C/c3ccc(-c4cc(C)c(C)cc4[N+](=O)[O-])o3)S2)ccc1Cl |  |
| 106% |  |  | Cc1cc(-c2ccc(/C=C3\S/C(=N\c4cccc(C(=O)O)c4)NC3=O)o2)c([N+](=O)[O-])cc1C |  |
| < 50% |  |  | Cc1cc(-c2ccc(/C=C3\SC(=S)N(c4cccc(C(=O)O)c4)C3=O)o2)c([N+](=O)[O-])cc1C |  |
| < 50% |  |  | O=C1N/C(=N/c2ccc(Cl)c(C(=O)O)c2)S/C1=C\c1ccc(-c2ccccc2[N+](=O)[O-])o1 |  |
| 55% |  |  | Cc1cc(-c2ccc(/C=C3\S/C(=N\c4ccccc4C(=O)O)NC3=O)o2)c([N+](=O)[O-])cc1C |  |
|  | 40% | 0.3 µM | Cc1cc(-c2ccc(/C=C3\S/C(=N\c4ccc(Cl)c(C(=O)O)c4)NC3=O)o2)c([N+](=O)[O-])cc1C | EC50 [4]: 9.6 µM; EC50 [8]: 9 µM; EC50 [9]: 12 µM |
